Experimental data: paper PMC6510378 (Clinical and Translational Science, 2019)

Assay: SAD study plasma PK, single oral dose, healthy young subjects
Format: in vivo, human
Conditions: for Tmax / Cmax / AUC(0-inf) / half-life: human, plasma, po; for AUC(0-inf): AUCinf; for half-life: t½
How it was run: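 Healthy adults aged 18–55, randomized 6 active : 2 placebo per cohort, received a single fasted oral dose (1–60 mg) with 240 mL water. Serial blood was drawn predose to 72 h, plus 96 and 120 h in the 6, 30 and 60 mg cohorts. Plasma drug was measured by validated HPLC-MS/MS, with below-limit values set to zero. Dose proportionality used a power model on log-transformed dose.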

[1] = 3 mg, Median, single oral dose 3 mg, n=6
[2] = 3 mg, Min–max, single oral dose 3 mg, n=6
[3] = 6 mg, Mean (SD), single oral dose 6 mg, n=6
[4] = 6 mg, Median, single oral dose 6 mg, n=6
[5] = 6 mg, Min–max, single oral dose 6 mg, n=6
[6] = 10 mg, Mean (SD), single oral dose 10 mg, n=3
[7] = 10 mg, Median, single oral dose 10 mg, n=3
[8] = 10 mg, Min–max, single oral dose 10 mg, n=3
[9] = 10 mg, Median, single oral dose 10 mg, n=6
[10] = 10 mg, Min–max, single oral dose 10 mg, n=6
[11] = 30 mg, Mean (SD), single oral dose 30 mg, n=6
[12] = 30 mg, Median, single oral dose 30 mg, n=6
[13] = 30 mg, Min–max, single oral dose 30 mg, n=6
[14] = 60 mg, Mean (SD), single oral dose 60 mg, n=6
[15] = 60 mg, Median, single oral dose 60 mg, n=6
[16] = 60 mg, Min–max, single oral dose 60 mg, n=6

With `Cn1c(-c2ccc(C(N)=O)cc2F)nnc1C(C)(C)Oc1c(F)cc(Cl)cc1F` [ASP3662] the Tmax (1 mg, Min–max, single oral dose 1 mg, n=2) was 0.5 to 1 h, the Cmax (3 mg, Mean (SD), single oral dose 3 mg, n=6) was 3.54 ng/mL and the Cmax [1] was 1.6 ng/mL. For the same compound, the Cmax [2] was 0.38 to 9.24 ng/mL, the Tmax [1] was 2.5 h and the Tmax [2] was 1 to 4.02 h. For the same compound, the AUC(0-inf) [3] was 405 ng·h/mL, the AUC(0-inf) [4] was 410 ng·h/mL and the AUC(0-inf) [5] was 169 to 660 ng·h/mL. It also gave a Cmax [3] of 28 ng/mL, a Cmax [4] of 30.5 ng/mL and a Cmax [5] of 10.8 to 43.7 ng/mL. It also gave a Tmax [4] of 1.75 h, a Tmax [5] of 1 to 4 h and a half-life [3] of 37.7 h. For the same compound, the half-life [4] was 37.9 h, the half-life [5] was 28.5 to 46.3 h and the AUC(0-inf) [6] was 858 ng·h/mL. For the same compound, the AUC(0-inf) [7] was 953 ng·h/mL, the AUC(0-inf) [8] was 620 to 1000 ng·h/mL and the Cmax (10 mg, Mean (SD), single oral dose 10 mg, n=6) was 64 ng/mL. For the same compound, the Cmax [9] was 60.9 ng/mL, the Cmax [10] was 49 to 93.6 ng/mL and the Tmax [9] was 1.75 h. It also gave a Tmax [10] of 1 to 6 h, a half-life [6] of 19.5 h and a half-life [7] of 21.9 h. It also gave a half-life [8] of 13.7 to 23 h, an AUC(0-inf) [11] of 3620 ng·h/mL and an AUC(0-inf) [12] of 3370 ng·h/mL. It also gave an AUC(0-inf) [13] of 1630 to 6770 ng·h/mL, a Cmax [11] of 258 ng/mL and a Cmax [12] of 239 ng/mL. For the same compound, the Cmax [13] was 151 to 386 ng/mL, the Tmax [12] was 3.5 h and the Tmax [13] was 1.5 to 4 h. For the same compound, the half-life [11] was 17.6 h, the half-life [12] was 17.4 h and the half-life [13] was 14.5 to 20.2 h. The AUC(0-inf) [14] was 8190 ng·h/mL, the AUC(0-inf) [15] was 8460 ng·h/mL and the AUC(0-inf) [16] was 5440 to 12500 ng·h/mL. The Cmax [14] was 595 ng/mL, the Cmax [15] was 566 ng/mL and the Cmax [16] was 439 to 865 ng/mL. For the same compound, the Tmax [15] was 3.5 h, the Tmax [16] was 2 to 4 h and the half-life [14] was 14.8 h. The half-life [15] was 14.6 h, the half-life [16] was 13.1 to 17.3 h and the “CL/F, Mean (SD)” value (single oral dose 6 mg, n=6) was 18.38 (9.909) L/hour. For the same compound, the “CL/F, Median” value (single oral dose 6 mg, n=6) was 15.62 L/h, the “CL/F, Min–max” value (single oral dose 6 mg, n=6) was 9.09 to 35.4 L/h and the “CL/F, Mean (SD)” value (single oral dose 10 mg, n=3) was 12.20 (3.403) L/hour. The “CL/F, Median” value (single oral dose 10 mg, n=3) was 10.49 L/h, the “CL/F, Min–max” value (single oral dose 10 mg, n=3) was 9.99 to 16.1 L/h and the “CL/F, Mean (SD)” value (single oral dose 30 mg, n=6) was 10.05 (4.856) L/hour. The “CL/F, Median” value (single oral dose 30 mg, n=6) was 9.012 L/h, the “CL/F, Min–max” value (single oral dose 30 mg, n=6) was 4.43 to 18.4 L/h and the “CL/F, Mean (SD)” value (single oral dose 60 mg, n=6) was 7.933 (2.407) L/hour. The “CL/F, Median” value (single oral dose 60 mg, n=6) was 7.091 L/h and the “CL/F, Min–max” value (single oral dose 60 mg, n=6) was 4.81 to 11.0 L/h.
